Source: ChEMBL document CHEMBL4041496, “Natural-Based Indirubins Display Potent Cytotoxicity toward Wild-Type and T315I-Resistant Leukemia Cell Lines” (J Nat Prod, 2016)
Activity calls are given as the source filed them. The rule behind the calls is not given here.

Legend:
KCL-22 [1] = assay: Cytotoxicity against human KCL22 cells assessed as reduction in cell viability at 1 uM after 48 hrs by MTS assay; format: functional, cell-based
Method in brief: (§1)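 Single-concentration screen: KCL-22 cells, or KCL-22 cells expressing T315I mutant Bcr-Abl, grown in RPMI-1640 with 10% FBS. Cells were seeded at 10 000/well, held overnight at 37 °C in 5% CO2, then exposed to 1 μM compound for 48 h, with DMSO as vehicle control. Viability was read by MTS tetrazolium-to-formazan conversion, absorbance 490 nm, in triplicate.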

KCL-22 [2] = assay: Cytotoxicity against human KCL22 cells harboring ABL1 T315I mutant assessed as reduction in cell viability at 1 uM after 48 hrs by MTS assay; format: functional, cell-based; method in brief: as §1
KCL-22 [3] = assay: Cytotoxicity against human KCL22 cells assessed as cell viability at 1 uM after 48 hrs by MTS assay relative to control; format: functional; details: Homo sapiens, KCL-22, 48 h; read-out: Activity; method in brief: as §1
KCL-22 [4] = assay: Cytotoxicity against human KCL22 cells harboring ABL1 T315I mutant assessed as cell viability at 1 uM after 48 hrs by MTS assay relative to control; format: functional; details: Homo sapiens, KCL-22, 48 h; read-out: Activity; method in brief: as §1

Structure (SMILES)	Activity (KCL-22 [1])	Activity (KCL-22 [2])	viability at 1 µM (KCL-22 [3]) [%]	viability at 1 µM (KCL-22 [4]) [%]
CN1C(=O)/C(=C2\Nc3ccccc3\C2=N/O)c2cccc(I)c21	inactive	inactive	–	–
CCN(CC)C(=O)O/N=C1/C(=C2/C(=O)Nc3cc(Br)ccc32)Nc2ccccc21	–	–	> 50	> 50
O=C1Nc2c(cccc2C(F)(F)F)/C1=C1/Nc2ccccc2C1=O	inactive	inactive	–	–
COC(=O)c1ccc2c(c1)C(=O)/C(=C1/C(=O)Nc3c1cccc3C(F)(F)F)N2	inactive	inactive	–	–
O=C1Nc2c(Br)cccc2/C1=C1/Nc2ccccc2C1=O	inactive	inactive	–	–
O=C1Nc2c(cccc2C(F)(F)F)/C1=C1/Nc2ccc(C(=O)O)cc2/C1=N\OCCN1CCNCC1	inactive	inactive	–	–
COC(=O)c1ccc2c(c1)NC(=C1\C(=O)Nc3c1cccc3C(F)(F)F)/C2=N/OCCN1CCNCC1	inactive	inactive	–	–
Nc1cc2c(cc1Br)NC(=O)/C2=C1\Nc2ccccc2\C1=N/O	inactive	inactive	–	–
N#Cc1ccc2c(c1)C(=N\O)/C(=C1/C(=O)Nc3c1cccc3C(F)(F)F)N2	inactive	inactive	–	–
CC(=O)O/N=C1/C(=C2/C(=O)Nc3cc(Br)c([N+](=O)[O-])cc32)Nc2ccccc21	inactive	inactive	–	–
COC(=O)c1ccc2c(c1)C(=O)/C(=C1/C(=O)N(C)c3c(Br)cccc31)N2	inactive	inactive	–	–
O=C1Nc2c(I)cccc2/C1=C1/Nc2ccccc2/C1=N\O	inactive	inactive	–	–
O=C1Nc2c(Br)cccc2/C1=C1/Nc2ccccc2/C1=N\O	inactive	inactive	–	–
O=C1Nc2cc(Br)ccc2/C1=C1/Nc2ccccc2C1=O	–	–	> 50	> 50
O=C1Nc2ccccc2/C1=C1/Nc2cc(Br)ccc2C1=O	inactive	inactive	–	–
COC(=O)c1ccc2c(c1)NC(=C1\C(=O)Nc3c(Br)cccc31)/C2=N/O	inactive	inactive	–	–
O=C1Nc2c(Br)cccc2/C1=C1/Nc2ccc(-c3nnn[nH]3)cc2C1=O	inactive	inactive	–	–
COC(=O)c1ccc2c(c1)N/C(=C1\C(=O)Nc3c1cccc3C(F)(F)F)C2=O	inactive	inactive	–	–
O=C1Nc2c(Br)cccc2/C1=C1/Nc2cc(C(=O)O)ccc2/C1=N\O	inactive	inactive	–	–
CCCCCNC(=O)O/N=C1/C(=C2/C(=O)Nc3cc(Br)ccc32)Nc2ccccc21	–	–	> 50	> 50
O=C1Nc2c(cccc2C(F)(F)F)/C1=C1/Nc2ccc(-c3nnn[nH]3)cc2C1=O	inactive	inactive	–	–
O=C1Nc2c(Br)cccc2/C1=C1/Nc2ccccc2/C1=N\OCCN1CCNCC1	inactive	inactive	–	–
COC(=O)c1ccc2c(c1)C(=N\OCCN1CCNCC1)/C(=C1/C(=O)Nc3c(Br)cccc31)N2	inactive	inactive	–	–

Structure (SMILES)	Activity (KCL-22 [1])	Activity (KCL-22 [2])	viability at 1 µM (KCL-22 [3]) [%]	viability at 1 µM (KCL-22 [4]) [%]
COC(=O)c1ccc2c(c1)NC(=C1\C(=O)Nc3c(Br)cccc31)/C2=N/OCCN1CCNCC1	inactive	inactive	–	–
N#Cc1ccc2c(c1)C(=O)/C(=C1/C(=O)Nc3c1cccc3C(F)(F)F)N2	inactive	inactive	–	–
O=C1Nc2cc(Cl)c(Cl)cc2/C1=C1/Nc2ccccc2C1=O	inactive	inactive	–	–
COC(=O)c1ccc2c(c1)N/C(=C1\C(=O)Nc3c(Br)cccc31)C2=O	inactive	inactive	–	–
COC(=O)c1ccc2c(c1)C(=N\O)/C(=C1/C(=O)Nc3c1cccc3C(F)(F)F)N2	inactive	inactive	–	–
O=C1Nc2c(F)cccc2/C1=C1/Nc2ccccc2C1=O	inactive	inactive	–	–
CN1C(=O)/C(=C2\Nc3ccccc3\C2=N/O)c2cccc(Br)c21	inactive	inactive	–	–
CCN(CC)CCO/N=C1/C(=C2/C(=O)Nc3c(Br)cccc32)Nc2ccccc21	inactive	inactive	–	–
CN1C(=O)/C(=C2\Nc3ccccc3\C2=N/O)c2ccc(Br)cc21	–	–	> 50	> 50
CC(=O)O/N=C1/C(=C2/C(=O)N(C(C)=O)c3cc(Br)c([N+](=O)[O-])cc32)Nc2ccccc21	inactive	inactive	–	–
O=C1Nc2cc(Br)ccc2/C1=C1/Nc2ccccc2/C1=N\OCCN1CCN(CCO)CC1	–	–	> 50	> 50
CN1C(=O)/C(=C2\Nc3ccccc3\C2=N/OCCN2CCNCC2)c2cccc(Br)c21	inactive	inactive	–	–
COC(=O)c1ccc2c(c1)C(=O)/C(=C1/C(=O)Nc3c(Br)cccc31)N2	inactive	inactive	–	–
CC(=O)c1ccc(NC(=O)O/N=C2/C(=C3/C(=O)Nc4cc(Br)ccc43)Nc3ccccc32)cc1	–	–	> 50	> 50
O=C1Nc2cc(Br)c([N+](=O)[O-])cc2/C1=C1/Nc2ccccc2C1=O	inactive	inactive	–	–
O=C(NC(Cl)(Cl)Cl)O/N=C1/C(=C2/C(=O)Nc3cc(Br)ccc32)Nc2ccccc21	–	–	> 50	> 50
O=C1Nc2c(cccc2C(F)(F)F)/C1=C1/Nc2ccccc2/C1=N\OCCN1CCN(CCO)CC1	inactive	inactive	–	–
CN1C(=O)/C(=C2\Nc3ccccc3\C2=N/O)c2cccc(Cl)c21	inactive	inactive	–	–
COC(=O)c1ccc2c(c1)C(=N\O)/C(=C1/C(=O)Nc3c(Br)cccc31)N2	inactive	inactive	–	–
Cc1cc2c(cc1Br)NC(=O)/C2=C1\Nc2ccccc2C1=O	inactive	inactive	–	–
O=C1Nc2c(cccc2C(F)(F)F)/C1=C1/Nc2cc(C(=O)O)ccc2/C1=N\O	inactive	inactive	–	–
O=C1Nc2c(Cl)cccc2/C1=C1/Nc2ccccc2C1=O	inactive	inactive	–	–
O=C1Nc2c(F)cccc2/C1=C1/Nc2ccccc2/C1=N\O	inactive	inactive	–	–

Structure (SMILES)	Activity (KCL-22 [1])	Activity (KCL-22 [2])	viability at 1 µM (KCL-22 [3]) [%]	viability at 1 µM (KCL-22 [4]) [%]
O=C1Nc2ccccc2/C1=C1/Nc2ccccc2C1=O	inactive	inactive	–	–
O=C1Nc2c(Br)cccc2/C1=C1/Nc2ccc(/C=N/O)cc2/C1=N\O	inactive	inactive	–	–
CC(=O)O/N=C1/C(=C2/C(=O)Nc3cc(Br)c(C)cc32)Nc2ccccc21	inactive	inactive	–	–
O=C1Nc2c(Cl)cccc2/C1=C1/Nc2ccccc2/C1=N\O	inactive	inactive	–	–
CN1C(=O)/C(=C2\Nc3ccccc3C2=O)c2cccc(I)c21	inactive	inactive	–	–
O=C1Nc2cc(Br)c([N+](=O)[O-])cc2/C1=C1/Nc2ccccc2/C1=N\O	inactive	inactive	–	–
O=C1Nc2c(Br)cccc2/C1=C1/Nc2ccc(C(=O)O)cc2/C1=N\OCCN1CCNCC1	inactive	inactive	–	–
O=C1Nc2c(Br)cccc2/C1=C1/Nc2cc(C(=O)O)ccc2/C1=N\OCCN1CCNCC1	inactive	inactive	–	–
O=C1Nc2c(cccc2C(F)(F)F)/C1=C1/Nc2ccc(C(=O)O)cc2/C1=N\O	inactive	inactive	–	–
O=C1Nc2c(Br)cccc2/C1=C1/Nc2ccc(C(=O)O)cc2/C1=N\O	inactive	inactive	–	–
O=C1Nc2c(Br)cccc2/C1=C1/Nc2ccc(/C=N/O)cc2C1=O	inactive	inactive	–	–
O=C1Nc2c(I)cccc2/C1=C1/Nc2ccccc2C1=O	inactive	inactive	–	–
O=C1Nc2c(cccc2C(F)(F)F)/C1=C1/Nc2cc(C(=O)O)ccc2/C1=N\OCCN1CCNCC1	inactive	inactive	–	–
O=C1Nc2c(Br)cccc2/C1=C1/Nc2ccc(-c3nnn[nH]3)cc2/C1=N\O	inactive	inactive	–	–
O=C1Nc2c(cccc2C(F)(F)F)/C1=C1/Nc2ccc(-c3nnn[nH]3)cc2/C1=N\O	inactive	inactive	–	–
O=C1Nc2c(cccc2C(F)(F)F)/C1=C1/Nc2ccccc2/C1=N\OCCN1CCNCC1	inactive	inactive	–	–
COC(=O)c1ccc2c(c1)C(=N\OCCN1CCNCC1)/C(=C1/C(=O)Nc3c1cccc3C(F)(F)F)N2	inactive	inactive	–	–
O=C1Nc2ccccc2/C1=C1/Nc2ccccc2/C1=N\O	inactive	inactive	–	–
COC(=O)c1ccc2c(c1)NC(=C1\C(=O)Nc3c1cccc3C(F)(F)F)/C2=N/O	inactive	inactive	–	–
O=C1Nc2ccccc2/C1=C1/Nc2cc(Br)ccc2/C1=N\O	inactive	inactive	–	–
CN1C(=O)/C(=C2\Nc3ccccc3C2=O)c2cccc(Cl)c21	inactive	inactive	–	–
O=C1Nc2c(cccc2C(F)(F)F)/C1=C1/Nc2ccccc2/C1=N\O	inactive	inactive	–	–
